C2C12 statin: suppressors of statin myotoxicity in C2C12 myotubes, primary screen, cell-based, single point, plate reader | C2C12 myotubes + simvastatin, ATP luminescence, 48 h; scaled: DMSO 0, geranylgeraniol control 100 | rescue of ATP level, % at 7.49 µM | 330,000 compounds, 0.78% hits;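 active = mean ATP rescue above about 67%, or every replicate alone reaching that limit, limit read from the data, passing the limit was not always enough; inconclusive = no clear call, values can overlap the other calls; inactive = mean under the limit and some replicate under it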;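 note: myotubes were challenged with 10 µM simvastatin during compound exposure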
E-selectin induc: E-selectin induction in HUVECs, primary screen, imaging, HUVEC, immunofluorescence imaging, single point; P16581; normalized: neutral wells 0, TNF-alpha wells 100; activation, % at 7.58 µM; 260,000 compounds, 0.37% hits; AID 686992, 2013;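 active = mean E-selectin-positive cell signal at least 10% of the positive control, reached in at least 60% of replicates, without over 20% cell loss; inconclusive = no rule given, readout overlaps actives, possibly toxicity-flagged; inactive = the rest, including those meeting only one limit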
Target sequence (P16581 whole entry, looked up): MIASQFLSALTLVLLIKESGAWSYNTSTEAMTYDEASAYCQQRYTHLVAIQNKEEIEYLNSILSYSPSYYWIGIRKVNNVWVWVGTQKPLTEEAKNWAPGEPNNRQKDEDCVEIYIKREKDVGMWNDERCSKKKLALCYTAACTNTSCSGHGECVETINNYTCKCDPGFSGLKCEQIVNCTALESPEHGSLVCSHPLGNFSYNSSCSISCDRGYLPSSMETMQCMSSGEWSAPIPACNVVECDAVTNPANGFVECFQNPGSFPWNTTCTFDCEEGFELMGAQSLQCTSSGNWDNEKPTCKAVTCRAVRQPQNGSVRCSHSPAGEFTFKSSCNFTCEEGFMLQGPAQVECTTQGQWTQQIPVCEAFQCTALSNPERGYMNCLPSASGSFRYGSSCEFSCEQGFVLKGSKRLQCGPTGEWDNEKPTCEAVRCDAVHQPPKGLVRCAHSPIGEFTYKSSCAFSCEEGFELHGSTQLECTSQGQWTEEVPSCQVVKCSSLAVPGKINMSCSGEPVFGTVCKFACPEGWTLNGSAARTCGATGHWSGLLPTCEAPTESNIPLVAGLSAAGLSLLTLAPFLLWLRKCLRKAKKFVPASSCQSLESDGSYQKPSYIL
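Material: HUVEC primary endothelial cells; Amount: 3,000 cells per well; Dosing: single concentration; Medium: EGM-2 growth medium on 0.1% gelatin-coated wells; Read-out basis: percent E-selectin-positive cells; Signal: immunofluorescence imaging; Control set: TNF-alpha, DMSO.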
DENV2 CPE: inhibitors of DENV2 cytopathic effect, primary screen, cell-based, plate reader, single concentration | DENV2-infected cells, cytopathic effect rescue | CPE inhibition, % at 9.99 µM | 350,000 compounds, 1.7% hits; in the data active = CPE inhibition above about 20%, passing the limit was not always enough; inconclusive = no clear call, values can overlap the other calls; tested in BHK-21 cells;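 note: 0% = median of neutral control wells and 100% = median of positive control wells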
The depositor's hits bear a star; ? = inconclusive; . = no result given. Only some compounds are listed: those with a hit (about 2.2% of all), similar ones and a draw of the others.

SMILES	C2C12 statin	E-selectin induc	DENV2 CPE
COCC(=O)N(C)C[C@H]1Oc2cc(C#CCN(C)C)ccc2S(=O)(=O)N([C@H](C)CO)C[C@H]1C	8.2	0.0	-7.1
CN1CCN(C(=O)C[C@H]2CC[C@@H]3[C@H](COc4ccc(NC(=O)C5CCC5)cc4C(=O)N3C)O2)CC1	.	-0.2	12.0
CCn1c2ccccc2c2nnc(SCN3C(=O)c4ccccc4C3=O)nc21	.	120.9*	0.8
COCCn1nnnc1C(c1cc2ccc(OC)cc2[nH]c1=O)N1CCN(C2CCCCC2)CC1 (configuration not stated)	-9.4	.	.
COc1ccc(NC(=O)N(C)C[C@H]2Oc3c(NS(=O)(=O)c4ccc(Cl)cc4)cccc3C(=O)N([C@@H](C)CO)C[C@H]2C)cc1	49.7	-0.1	?
CN1[C@@H]2c3ccc(-c4cccnc4)c(=O)n3C[C@H]1[C@H](CO)[C@H]2C(=O)NCCc1ccccc1	16.5	-0.2	.
O=C(C1CCOCC1)N1C[C@H]2[C@@H](c3ccccc31)[C@H](CO)N2Cc1ccccc1	9.0	-0.5	19.0
COc1cccc(C(=O)Nc2ccncc2)c1OC	-6.8	-0.1	9.2
CCc1c(-c2cccc(Cl)c2)ncn1Cc1cccc(-c2ccccc2)c1	.	0.0	22.2*
O=C(c1ccc(F)cc1)N1CC(=O)N2[C@H](CO)[C@H](c3ccc(-c4ccccc4)cc3)[C@H]2C1	.	0.0	24.4*
CC(C)NC(=O)N(C)C[C@@H]1Oc2ccc(NS(=O)(=O)c3cccs3)cc2CC(=O)N([C@H](C)CO)C[C@@H]1C	-2.2	26.4*	-0.4
CO[C@H]1CN(C)C(=O)c2cc(NC(=O)C3CC3)ccc2OC[C@H](C)N(CCC(F)(F)F)C[C@H]1C	-3.7	0.6	3.0
CCc1ccccc1N(CC)C(=O)c1cn(CC)c(=O)c2cc(OC)c(OC)cc12	0.6	.	.
CCCNC(=O)C(Cc1ccc(F)cc1)NC(=O)c1ccc(C#N)cc1 (configuration not stated)	-7.8	-0.3	-5.4
CNC[C@@H]1OCCCC[C@@H](C)Oc2ccc(NS(=O)(=O)c3c(C)noc3C)cc2C(=O)N([C@@H](C)CO)C[C@H]1C	.	.	28.7*
COc1c2c(cc3oc(CO[C@@H]4O[C@H](CO)[C@@H](O)[C@H](O)[C@H]4O)cc(=O)c13)O[C@H](C(C)(C)O)C2	5.1	-0.2	23.6*
COc1ccc(NC(=O)Nc2ccc3c(c2)C(=O)N([C@H](C)CO)C[C@H](C)[C@@H](CN(C)Cc2ccc(C(F)(F)F)cc2)O3)cc1	-15.3	0.3	20.1*
O=C(CC1CC1)Nc1ccc2c(c1)[C@@H]1C[C@H](CC(=O)N3CCOCC3)O[C@@H](CO)[C@@H]1O2	-2.8	-0.2	-5.4
COc1ccc(NC(=O)N(C)C[C@@H]2Oc3ccc(NS(C)(=O)=O)cc3C(=O)N([C@H](C)CO)C[C@@H]2C)cc1	-0.3	-0.1	-6.4
C[C@H]1CN([C@@H](C)CO)C(=O)c2cc(C#Cc3ccccc3F)cnc2O[C@H]1CN(C)C(=O)C1CCC1	-55.2	0.0	-8.0
Cc1ccc(-n2c3c(c(=O)[nH]c2=O)C(C(F)(F)F)(C(F)(F)F)N=C(C2CCCCC2)N3)cc1	-7.6	.	.
CCN(CC)C(=O)[C@H]1C[C@H](CC(=O)NC/C=C(\C)CCC=C(C)C)C(=O)N2CCc3c([nH]c4ccc(Cl)cc34)[C@]12C	-22.4	0.0	-6.0
C[C@@H]1CN([C@H](C)CO)C(=O)c2cc(NC(=O)NC3CCCCC3)ccc2O[C@H]1CN(C)Cc1ccc(Cl)c(Cl)c1	.	0.5	18.3
COc1ccc(C2C(Oc3ccccc3)C(=O)N2c2cc(C)ccc2C)cc1OC (configuration not stated)	73.0*	.	.
O=C(c1cnccn1)N1CC[C@@H]2[C@@H](CO)Nc3ccc(-c4ccccc4F)cc3[C@@H]21	9.6	0.0	113.8*
SMILES	C2C12 statin	E-selectin induc	DENV2 CPE
C[C@H]1CN([C@@H](C)CO)C(=O)Cc2cc(NC(=O)CCC(F)(F)F)ccc2O[C@H]1CN(C)Cc1ccc(Oc2ccccc2)cc1	10.3	-0.9	4.7
CCOc1ccc(/C=C/C(=O)N(CC)CC(=O)Nc2c(F)cccc2F)cc1OC	18.3	-0.2	0.9
CCCCNc1oc(-c2cccs2)nc1S(=O)(=O)c1ccccc1	131.2*	.	.
CC(=O)Nc1scc(C)c1-c1nc2ccccc2s1	.	1.4	50.3*
COc1ccc(NC(=O)N(C)C[C@H]2Oc3c(NS(=O)(=O)c4ccc(Cl)cc4)cccc3C(=O)N([C@H](C)CO)C[C@H]2C)cc1	40.8	0.0	48.8*
CCCC1OC23CCCCC2C(C#N)(C(=N)O3)C1(C#N)C#N (configuration not stated)	-3.8	.	.
COc1ccccc1C(=O)N1C[C@@H]2[C@H](c3ccccc31)[C@H](CO)N2C(=O)C1CCCCC1	2.6	0.8	-1.6
CCOC(=O)C1(Cc2ccccc2C)CCCN(C(=O)c2cc(C3CC3)[nH]n2)C1 (configuration not stated)	5.0	6.6	25.8*
O=C1CN(C(=O)COC(=O)c2ccccc2O)c2ccccc2N1	6.9	.	-3.0
C[C@H]1CN([C@@H](C)CO)C(=O)CCCn2cc(nn2)CO[C@H]1CN(C)C(=O)Nc1ccc(C(C)(C)C)cc1	-8.2	-0.1	.
CCC(=O)N(C)C[C@@H]1Oc2ncc(-c3ccc(C)cc3)cc2C(=O)N([C@@H](C)CO)C[C@@H]1C	29.2	-0.4	-6.4
COCC#Cc1cnc2c(c1)C(=O)N([C@@H](C)CO)C[C@H](C)[C@@H](CN(C)C(=O)C1CCCCC1)O2	34.8	0.1	0.0
Cc1noc(C)c1NC(=O)N(C)C[C@@H]1Oc2ccc(NS(=O)(=O)c3c(C)noc3C)cc2C(=O)N([C@@H](C)CO)C[C@@H]1C	.	-9.9	.
O=C(Oc1ccccc1)c1cccc2cccc(C(=O)Oc3ccccc3)c12	.	0.1	7.7
Nc1nc(SCC(=O)Nc2ccc([N+](=O)[O-])cc2)[nH]c(=O)c1NC(=O)c1ccc(Br)o1	6.0	1.2	20.3*
COCCNC(=O)c1cc2c(c(-c3cccc(C#CCN(C)C)c3)n1)[C@H](CCO)N(S(=O)C(C)(C)C)C2 (some centres not stated)	.	.	-3.3
C[C@@H]1CN([C@H](C)CO)C(=O)c2cccc(NC(=O)Nc3ccc4c(c3)OCO4)c2O[C@H]1CN(C)S(=O)(=O)c1ccc(F)cc1	-15.0	20.3	-5.2
CCOc1cc(N2CCOCC2)c(OCC)cc1NC(=O)CN1CCN(Cc2ccc3c(c2)OCO3)CC1	.	0.3	28.5*
C[C@@H]1CN([C@H](C)CO)C(=O)c2cccc(NC(=O)c3nc4ccccc4s3)c2O[C@H]1CN(C)C	6.0	0.4	-5.1
CN1CCN(C(=O)C[C@H]2C[C@@H]3c4cc(NC(=O)CC5CC5)ccc4O[C@@H]3[C@H](CO)O2)CC1	-1.0	0.0	-2.6
C[C@@H]1CN([C@H](C)CO)C(=O)Cc2cc(N(C)C)ccc2O[C@@H]1CN(C)Cc1ccc(-c2ccccc2)cc1	62.2	0.1	1.9
